Assay results published in ChEMBL document CHEMBL4052682, “Exploitation of Conformational Dynamics in Imparting Selective Inhibition for Related Matrix Metalloproteinases” (ACS Med Chem Lett, 2017).
The source made the active and inactive calls. No cut-off for these calls is given here.

Tests used:
[1] = molecular target: Matrix metalloproteinase-14 (Homo sapiens) (UniProt P50281); experiment: Inhibition of human recombinant MMP-14 catalytic domain ([…]) using fluorogenic MOCAc-Pro-Leu-Gly-Leu-A2pr(Dnp)-Ala-Arg-NH2 as substrate at 50 uM by fluorescence spectrophotometric analysis relative to control
[2] = molecular target: MMP-8 (neutrophil collagenase) (Homo sapiens, UniProt P22894); experiment: (§1) Inhibition of human recombinant MMP-8 catalytic domain (99 to 269 residues) expressed in Escherichia coli using fluorogenic Mca-KPLGL-Dpa-AR-NH2 as substrate at 10 uM by fluorescence spectrophotometric analysis relative to control; conditions: probe Mca-KPLGL-Dpa-AR-NH2 (fluorogenic)
Sequence of MMP-8 (neutrophil collagenase) (P22894 whole entry, the tested form may be a part): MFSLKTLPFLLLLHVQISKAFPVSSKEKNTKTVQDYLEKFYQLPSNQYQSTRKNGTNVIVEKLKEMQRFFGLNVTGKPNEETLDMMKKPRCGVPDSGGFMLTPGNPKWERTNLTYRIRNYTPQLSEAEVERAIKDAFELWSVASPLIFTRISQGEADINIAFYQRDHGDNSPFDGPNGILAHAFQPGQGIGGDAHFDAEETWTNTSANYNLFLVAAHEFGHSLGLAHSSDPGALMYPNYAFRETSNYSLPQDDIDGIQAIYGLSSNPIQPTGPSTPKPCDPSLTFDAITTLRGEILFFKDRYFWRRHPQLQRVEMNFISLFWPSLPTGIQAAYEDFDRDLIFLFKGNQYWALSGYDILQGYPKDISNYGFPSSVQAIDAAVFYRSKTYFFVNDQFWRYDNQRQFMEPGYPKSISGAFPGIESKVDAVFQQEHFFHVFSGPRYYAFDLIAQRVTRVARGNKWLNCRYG

[3] = molecular target: Stromelysin-1 (Homo sapiens) (UniProt P08254); experiment: Inhibition of human recombinant MMP-3 catalytic domain expressed in Escherichia coli using fluorogenic MOCAc-Arg-Pro-Lys-Pro-Val-Glu-Nva-Trp-Arg-Lys(Dnp)-NH2 as substrate at 10 uM by fluorescence spectrophotometric analysis
Sequence of Stromelysin-1 (Homo sapiens) (P08254 100-477 limits assumed): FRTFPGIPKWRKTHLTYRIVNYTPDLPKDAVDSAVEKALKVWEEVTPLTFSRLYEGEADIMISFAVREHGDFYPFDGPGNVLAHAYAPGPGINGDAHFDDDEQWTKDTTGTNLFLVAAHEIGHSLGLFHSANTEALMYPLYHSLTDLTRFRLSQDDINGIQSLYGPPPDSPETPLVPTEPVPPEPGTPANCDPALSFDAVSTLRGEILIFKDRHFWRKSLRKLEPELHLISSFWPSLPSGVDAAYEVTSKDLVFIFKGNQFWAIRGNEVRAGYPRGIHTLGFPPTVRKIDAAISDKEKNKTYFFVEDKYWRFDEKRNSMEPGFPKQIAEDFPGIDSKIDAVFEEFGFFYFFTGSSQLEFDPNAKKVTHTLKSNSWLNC
In short: (§2)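 Single-concentration screen: compounds were incubated at 10 μM with each MMP and its substrate, and percent inhibition was measured.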

[4] = molecular target: Matrix metalloproteinase-9 (Homo sapiens) (UniProt P14780); experiment: Inhibition of human recombinant MMP-9 catalytic domain (107 to 449 residues) expressed in Escherichia coli using fluorogenic MOCAc-Pro-Leu-Gly-Leu-A2pr(Dnp)-Ala-Arg-NH2 as substrate at 10 uM by fluorescence spectrophotometric analysis; in short: as §2
Sequence of Matrix metalloproteinase-9 (Homo sapiens) (P14780 whole entry, the tested form may be a part): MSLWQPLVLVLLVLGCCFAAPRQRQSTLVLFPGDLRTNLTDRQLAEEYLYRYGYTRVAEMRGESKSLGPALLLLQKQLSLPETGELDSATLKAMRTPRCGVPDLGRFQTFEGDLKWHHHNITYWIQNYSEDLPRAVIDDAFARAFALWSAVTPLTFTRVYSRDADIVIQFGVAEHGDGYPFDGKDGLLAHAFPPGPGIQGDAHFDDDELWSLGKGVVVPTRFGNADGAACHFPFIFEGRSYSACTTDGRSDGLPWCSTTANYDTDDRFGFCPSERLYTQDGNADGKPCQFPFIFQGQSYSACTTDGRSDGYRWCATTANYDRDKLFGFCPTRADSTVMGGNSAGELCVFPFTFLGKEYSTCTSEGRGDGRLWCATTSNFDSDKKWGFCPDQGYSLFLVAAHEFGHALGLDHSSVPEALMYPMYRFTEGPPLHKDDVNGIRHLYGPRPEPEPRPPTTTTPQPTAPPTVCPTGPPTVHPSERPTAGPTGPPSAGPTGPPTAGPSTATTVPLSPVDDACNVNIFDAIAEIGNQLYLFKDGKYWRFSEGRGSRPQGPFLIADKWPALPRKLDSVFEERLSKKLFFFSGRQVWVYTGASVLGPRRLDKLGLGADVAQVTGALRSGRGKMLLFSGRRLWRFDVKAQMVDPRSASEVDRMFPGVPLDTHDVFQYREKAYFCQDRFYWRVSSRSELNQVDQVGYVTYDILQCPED

[5] = molecular target: T1, Neutrophil collagenase (Homo sapiens, UniProt P22894); experiment: Inhibition of human recombinant MMP-8 catalytic domain (99 to 269 residues) expressed in Escherichia coli using fluorogenic Mca-KPLGL-Dpa-AR-NH2 as substrate by fluorescence spectrophotometric analysis
T1 sequence (P22894 whole entry, the tested form may be a part): as the sequence (P22894 whole entry, the tested form may be a part) above
In short: (§3)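 Ki was determined only for compounds giving more than 50% inhibition in the 10 μM enzyme–substrate screen.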

[6] = molecular target: Matrix metalloproteinase-14 (Homo sapiens) (UniProt P50281); experiment: Inhibition of human recombinant MMP-14 catalytic domain (89 to 265 residues) expressed in Escherichia coli using fluorogenic MOCAc-Pro-Leu-Gly-Leu-A2pr(Dnp)-Ala-Arg-NH2 as substrate at 10 uM by fluorescence spectrophotometric analysis; in short: as §2
[7] = molecular target: T2, Collagenase 3 (Homo sapiens, UniProt P45452); experiment: Inhibition of human recombinant MMP-13 catalytic domain (104 to 274 residues) expressed in Escherichia coli using fluorogenic Mca-KPLGL-Dpa-AR-NH2 as substrate by fluorescence spectrophotometric analysis; in short: as §3
[8] = molecular target: T3, Interstitial collagenase (Homo sapiens) (UniProt P03956); experiment: Inhibition of human recombinant MMP-1 catalytic domain (100 to 268 residues) expressed in Escherichia coli using fluorogenic Mca-KPLGL-Dpa-AR-NH2 as substrate at 10 uM by fluorescence spectrophotometric analysis; in short: as §2
T3 sequence (whole entry): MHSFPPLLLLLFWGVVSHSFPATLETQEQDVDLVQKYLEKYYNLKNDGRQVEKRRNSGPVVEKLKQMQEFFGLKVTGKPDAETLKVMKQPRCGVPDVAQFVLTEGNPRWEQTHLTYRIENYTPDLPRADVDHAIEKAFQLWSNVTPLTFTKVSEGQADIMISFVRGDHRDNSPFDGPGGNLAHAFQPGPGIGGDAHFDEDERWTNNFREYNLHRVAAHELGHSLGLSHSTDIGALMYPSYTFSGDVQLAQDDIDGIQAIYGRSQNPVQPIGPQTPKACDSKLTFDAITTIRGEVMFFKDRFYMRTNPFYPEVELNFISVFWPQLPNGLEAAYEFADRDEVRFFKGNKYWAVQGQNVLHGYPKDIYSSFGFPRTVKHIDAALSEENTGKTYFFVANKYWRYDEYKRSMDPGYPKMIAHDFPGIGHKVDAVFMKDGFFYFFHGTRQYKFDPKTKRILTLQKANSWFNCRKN

[9] = molecular target: T2, Collagenase 3; experiment: Inhibition of human recombinant MMP-13 catalytic domain (104 to 274 residues) expressed in Escherichia coli using fluorogenic Mca-KPLGL-Dpa-AR-NH2 as substrate at 10 uM by fluorescence spectrophotometric analysis relative to control; in short: as §2
[10] = molecular target: 72 kDa type IV collagenase (Homo sapiens) (UniProt P08253); experiment: Inhibition of human recombinant full length active MMP-2 expressed in mouse cells using fluorogenic MOCAc-Pro-Leu-Gly-Leu-A2pr(Dnp)-Ala-Arg-NH2 as substrate at 10 uM by fluorescence spectrophotometric analysis; assay type: biochemical; in short: as §2
Sequence of 72 kDa type IV collagenase (Homo sapiens) (P08253 110-660 limits assumed): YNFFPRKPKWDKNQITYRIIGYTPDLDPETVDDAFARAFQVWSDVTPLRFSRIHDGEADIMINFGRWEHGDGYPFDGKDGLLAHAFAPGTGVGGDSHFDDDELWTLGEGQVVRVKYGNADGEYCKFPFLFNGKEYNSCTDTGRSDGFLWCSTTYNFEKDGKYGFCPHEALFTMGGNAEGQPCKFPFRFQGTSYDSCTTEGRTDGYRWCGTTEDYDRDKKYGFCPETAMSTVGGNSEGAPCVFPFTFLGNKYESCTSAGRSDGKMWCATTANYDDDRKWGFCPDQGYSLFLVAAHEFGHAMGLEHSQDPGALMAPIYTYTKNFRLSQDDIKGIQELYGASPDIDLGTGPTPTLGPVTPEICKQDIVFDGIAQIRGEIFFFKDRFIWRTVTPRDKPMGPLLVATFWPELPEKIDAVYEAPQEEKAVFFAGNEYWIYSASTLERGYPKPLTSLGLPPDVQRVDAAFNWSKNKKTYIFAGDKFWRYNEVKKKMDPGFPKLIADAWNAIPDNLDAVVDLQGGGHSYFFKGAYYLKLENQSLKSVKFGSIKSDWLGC

[11] = molecular target: T4, Matrilysin (Homo sapiens) (UniProt P09237); experiment: Inhibition of human recombinant active MMP-7 expressed in Escherichia coli using fluorogenic MOCAc-Pro-Leu-Gly-Leu-A2pr(Dnp)-Ala-Arg-NH2 as substrate at 10 uM by fluorescence spectrophotometric analysis; in short: as §2
T4 sequence (whole entry): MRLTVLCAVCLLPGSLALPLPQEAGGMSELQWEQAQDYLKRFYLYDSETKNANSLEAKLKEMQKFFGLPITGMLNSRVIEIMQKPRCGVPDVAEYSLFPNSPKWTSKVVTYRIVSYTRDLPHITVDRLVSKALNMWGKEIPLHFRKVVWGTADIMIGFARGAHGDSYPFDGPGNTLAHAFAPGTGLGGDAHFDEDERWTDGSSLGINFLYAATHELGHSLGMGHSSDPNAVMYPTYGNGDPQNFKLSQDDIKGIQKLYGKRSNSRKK

[12] = molecular target: Matrix metalloproteinase-14 (Homo sapiens) (UniProt P50281); experiment: Inhibition of human recombinant MMP-14 catalytic domain ([…]) using fluorogenic MOCAc-Pro-Leu-Gly-Leu-A2pr(Dnp)-Ala-Arg-NH2 as substrate at 10 uM by fluorescence spectrophotometric analysis relative to control; in short: as §2
[13] = Plasma concentration in CD-1 mouse at 10 mg/kg, po after 48 hrs by UPLC analysis; conditions: in vivo
[14] = Plasma concentration in CD-1 mouse at 1 mg/kg, iv administered as single dose after 24 hrs by UPLC analysis; assay type: ADME, organism-based
In short: (§4)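 Mouse pharmacokinetics after a single 1 mg/kg intravenous dose. Three mice were sampled per time point and plasma concentration–time curves were built. Plasma levels were read at 2 min and at 24 h. AUC0-∞, clearance (also expressed as a percentage of hepatic blood flow), volume of distribution and elimination half-life were derived from the curves.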

[15] = system: Mus musculus; experiment: Clearance in CD-1 mouse at 1 mg/kg, iv administered as single dose by UPLC analysis relative to hepatic blood flow; assay type: ADME, organism-based; conditions: in vivo; in short: as §4
[16] = Elimination half life in CD-1 mouse at 10 mg/kg, po by UPLC analysis; assay type: ADME, organism-based; conditions: in vivo, read-out: beta t1/2 (converted)
In short: (§5)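 Mouse pharmacokinetics after a single 10 mg/kg oral dose. Three mice were sampled per time point, out to 48 h, and plasma concentration–time curves were built. Cmax and its time, elimination half-life and AUC0-∞ were derived. Absolute oral bioavailability came from the oral AUC relative to the intravenous (1 mg/kg) AUC, after dose adjustment.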

[17] = Plasma concentration in CD-1 mouse at 1 mg/kg, iv administered as single dose after 2 mins by UPLC analysis; assay type: ADME, organism-based; in short: as §4
[18] = Oral bioavailability in CD-1 mouse at 10 mg/kg by UPLC analysis; assay type: ADME, organism-based; conditions: in vivo; in short: as §5
[19] = AUC (0 to infinity) in CD-1 mouse at 10 mg/kg, po by UPLC analysis; assay type: ADME, organism-based; set-up: dose 10 mg/kg, time infinity, route oral; conditions: in vivo
[20] = AUC (0 to infinity) in CD-1 mouse at 1 mg/kg, iv administered as single dose by UPLC analysis; assay type: ADME, organism-based; set-up: dose 1 mg/kg, time infinity, route intravenous; conditions: in vivo; in short: as §4
[21] = Cmax in CD-1 mouse at 10 mg/kg, po after 6 hrs by UPLC analysis; assay type: ADME, organism-based; set-up: dose 10 mg/kg, route oral; conditions: in vivo; in short: as §5
[22] = Volume of distribution in CD-1 mouse at 1 mg/kg, iv administered as single dose by UPLC analysis; assay type: ADME, organism-based; conditions: in vivo; in short: as §4
[23] = system: Mus musculus; experiment: Time at which plasma concentration stays above human recombinant MMP-13 Ki level in CD-1 mouse at 1 mg/kg, iv administered as single dose by UPLC analysis
[24] = Elimination half life in CD-1 mouse at 1 mg/kg, iv administered as single dose by UPLC analysis; assay type: ADME, organism-based; conditions: in vivo, read-out: beta t1/2 (converted); in short: as §4
[25] = Clearance in CD-1 mouse at 1 mg/kg, iv administered as single dose by UPLC analysis; assay type: ADME, organism-based; conditions: in vivo; in short: as §4
[26] = molecular target: T1, Neutrophil collagenase; experiment: as §1; conditions: 10 µM

Row | SMILES | inhibition at 10 µM [2] | inhibition [3] | inhibition [4] | Ki [5] | inhibition [6] | Ki [7] | inhibition [8] | inhibition [9] | inhibition [10] | inhibition [11] | inhibition [12] | inhibition (INH) [26] | other results
1 | O=C1COc2ccc(CNC(=O)c3nc4sc(C5CCCCC5)cc4c(=O)[nH]3)cc2N1 | > 50% | inactive | inactive | 3.3 nM | inactive | 24.5 nM | inactive | > 50% | inactive | inactive |  |  | inhibition [1]: 57%
2 | O=C1COc2ccc(CNC(=O)c3nc4scc(CCc5ccccc5)c4c(=O)[nH]3)cc2N1 | > 50% | inactive | inactive | 6500 nM | inactive | 190 nM | inactive | > 50% | inactive | inactive | 4% |  | 
3 | O=C1COc2ccc(CNC(=O)c3nc4sc5c(c4c(=O)[nH]3)CCCCCC5)cc2N1 | > 50% | inactive | inactive | 0.71 nM | inactive | 0.59 nM | inactive | > 50% | inactive | inactive | 14% |  | 
4 | O=C1COc2ccc(CNC(=O)c3nc4scc(-c5ccc(C(F)(F)F)cc5)c4c(=O)[nH]3)cc2N1 | > 50% | inactive | inactive | 8500 nM | inactive | 36 nM | inactive | > 50% | inactive | inactive | 1% |  | Plasma concentration at 48 h [13]: 42 nM; concentration at 24 h [14]: 62 nM; CL [15]: 3%; half-life [16]: 17.5 h; concentration at 2 min [17]: 4400 nM; bioavailability [18]: 4.7%; AUC(0-inf) [19]: 6.92 µM·h; AUC(0-inf) [20]: 14.8 µM·h; Cmax [21]: 400 nM; Vd [22]: 1 L/kg; Time [23]: 24 h; half-life [24]: 5.3 h; clearance [25]: 2.2 mL/min/kg
5 | O=C1COc2ccc(CNC(=O)c3cc(-c4ccccc4)n[nH]3)cc2N1 |  |  |  |  |  |  |  | Active |  |  |  | Not Active | 
6 | O=C1COc2ccc(CNC(=O)c3cc(-c4ccsc4)n[nH]3)cc2N1 |  |  |  |  |  |  |  | Active |  |  |  | Not Active | 
7 | O=C1COc2ccc(CNC(=O)c3nc4scc(C5CCCCC5)c4c(=O)[nH]3)cc2N1 | > 50% | inactive | inactive | 19 nM | inactive | 0.47 nM | inactive | > 50% | inactive | inactive | 14% |  | 
8 | O=C1COc2ccc(CNC(=O)c3cc(-c4cccc5ccccc45)n[nH]3)cc2N1 |  |  |  |  |  |  |  | Active |  |  |  | Not Active | 
